This sample holds only a part of the variants without activity.
B1: tRNA (parent)
chain: GUUCCGUUGGCGUAAUGGUAACGCGUCUCCCUCCUAAGGAGAAGACUGCGGGUUCGAGUCCCGUACGGAACG

Variants of: B1
Experiment: yeast fitness relative to wild type (ratio to wild type); higher = fitter; tRNA-Arg(CCU), competitive growth, 37 C, YPD
Procedure, shortened: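 Amplicons of the tRNA-Arg(CCU) gene were sequenced, 100-nucleotide paired-end, from the start population and from each end population of a pooled yeast competition. The competition, in six parallel replicates, lasted 24 hours in YPD at 37°C. Fitness relative to wild type was calculated from changes in genotype frequencies. Genotypes had to have ≥ 100 starting reads, and estimates < 0.5 were set to 0.5.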
Variant C30G C49A has a yeast fitness of no more than 0.5. For C30G C49U, the yeast fitness was 0.643. Variant C30G G41C has a yeast fitness of 0.616. Work on C30G G41A yielded a yeast fitness of 0.568. C30G U59C A65U gave a yeast fitness of 0.528. C30G A37C G38A A40U A45G showed a yeast fitness of no more than 0.5. Variant C30A U32G has a yeast fitness of 0.624. Variant C30A U32C has a yeast fitness of 0.892. Work on C30G C31G A65U C66G yielded a yeast fitness of no more than 0.5. For C30G G51C, the yeast fitness was no more than 0.5. For C30G G51A, the yeast fitness was 0.566. Variant C30G A37G A40C C55A G58C A65U A70U has a yeast fitness of 0.542. Variant C30G G41C A70U has a yeast fitness of no more than 0.5. C30G U53G G63A gave a yeast fitness of no more than 0.5. With C30G C34G A57U the yeast fitness was no more than 0.5. Work on C30G A70G yielded a yeast fitness of 0.722. In the case of C30G A70C, the yeast fitness is reported as 0.719. C30G C33G C49G C61G showed a yeast fitness of 0.538. For C30G G52C G67A, the yeast fitness was no more than 0.5. In the case of C30G G56A A57U, the yeast fitness is reported as no more than 0.5. In the case of C30A U35A A42G A43C, the yeast fitness is reported as no more than 0.5. Variant C30G C46U has a yeast fitness of 0.648. C30G C46A showed a yeast fitness of 0.587. Work on C30A U35A yielded a yeast fitness of 0.569. C30G U35C C66U gave a yeast fitness of no more than 0.5. C30G U35A C46U G51A G56A showed a yeast fitness of no more than 0.5. Work on C30G A45G U47C yielded a yeast fitness of no more than 0.5. C30G C55A A65U gave a yeast fitness of 0.552. For C30G A42U G58C, the yeast fitness was no more than 0.5. C30G A37G A43U gave a yeast fitness of 0.593. C30G A40C C55A G58C A65U A70U showed a yeast fitness of 0.769. Work on C30G G39C G44A yielded a yeast fitness of no more than 0.5. Work on C30G A65C yielded a yeast fitness of 0.68. Work on C30G A65U yielded a yeast fitness of 0.589. Work on C30A U32A U35G G67A yielded a yeast fitness of no more than 0.5. Work on C30G U47G yielded a yeast fitness of no more than 0.5. In the case of C30G U59A, the yeast fitness is reported as 0.595. Variant C30G U59C has a yeast fitness of 0.537. Work on C30G A40C yielded a yeast fitness of 0.595. With C30G A40G the yeast fitness was 0.605. Work on C30G U32A A42U yielded a yeast fitness of no more than 0.5. C30A U53A C66U showed a yeast fitness of no more than 0.5. C30G U64C gave a yeast fitness of 0.626. In the case of C30G A45C, the yeast fitness is reported as 0.669. With C30G G38C G56A the yeast fitness was 0.959. C30G G52C C62U showed a yeast fitness of no more than 0.5. Variant C30G C55G A57C U59C has a yeast fitness of no more than 0.5. C30G A37U G38A A57C A65C showed a yeast fitness of no more than 0.5. Work on C30G C60U C62G C66A yielded a yeast fitness of 0.695. For C30G G50C, the yeast fitness was 0.781. Variant C30G G50A has a yeast fitness of 0.72. For C30G G41A A45C U64A, the yeast fitness was 0.579. With C30G C34U C49G C55U the yeast fitness was no more than 0.5. C30G A43G C49G showed a yeast fitness of 0.544. Work on C30G C33U C66U yielded a yeast fitness of no more than 0.5. In the case of C30G A69U, the yeast fitness is reported as 0.669. In the case of C30G C33U G58C, the yeast fitness is reported as 0.574. C30G C33U G58A showed a yeast fitness of no more than 0.5. C30G C31G C33G A37C gave a yeast fitness of no more than 0.5. C30G C46U C49G U64A gave a yeast fitness of no more than 0.5. C30G C34G C66U showed a yeast fitness of no more than 0.5. C30G A37G C55G showed a yeast fitness of 0.537. C30G A37C G68A gave a yeast fitness of no more than 0.5. Variant C30G G48C G52A G67U has a yeast fitness of no more than 0.5. With C30G C66A the yeast fitness was no more than 0.5. Work on C30G C66G yielded a yeast fitness of 0.574. Work on C30G C66U yielded a yeast fitness of 0.606. Variant C30G G52C A69C has a yeast fitness of no more than 0.5. For C30G C31U U32C, the yeast fitness was no more than 0.5. Variant C30G C49A U54G A65G has a yeast fitness of no more than 0.5. Variant C30G G52A has a yeast fitness of 0.605. With C30G G52C the yeast fitness was 0.512. C30G A40C C55G gave a yeast fitness of 0.624. Work on C30G C31G U32A C33U A65U yielded a yeast fitness of no more than 0.5. Work on C30G A40G G52C A57C C60U A70C yielded a yeast fitness of no more than 0.5. For C30G C33G C60G A70U, the yeast fitness was no more than 0.5. For C30G C33G C60G A70G, the yeast fitness was 0.544. Work on C30G C31U C46U yielded a yeast fitness of 0.609. C30A U47C C61A A65C gave a yeast fitness of no more than 0.5. Work on C30G A43G yielded a yeast fitness of 0.589. With C30G U35A G51C the yeast fitness was 0.628. C30G U47A C49G C61U G63C gave a yeast fitness of 0.541. C30G C49U U64A showed a yeast fitness of 0.702. With C30G G58C C66G the yeast fitness was 0.829. In the case of C30G U47C G63A G67A, the yeast fitness is reported as no more than 0.5. With C30G U32C G50C U59C the yeast fitness was no more than 0.5. For C30G G41A C66U, the yeast fitness was no more than 0.5. Work on C30G C34A G52C yielded a yeast fitness of no more than 0.5. Variant C30G G58A has a yeast fitness of 0.678. With C30A U47C C66U A70U the yeast fitness was no more than 0.5. Work on C30G G58A G68A yielded a yeast fitness of 0.705. Variant C30G A45C C61A G67C has a yeast fitness of no more than 0.5. C30G A37U gave a yeast fitness of 0.615. With C30G A37C the yeast fitness was 0.673. With C30G A37G the yeast fitness was 0.513. In the case of C30G C31U A57G U59A, the yeast fitness is reported as no more than 0.5. For C30A U64C, the yeast fitness was 0.885. C30G C33A showed a yeast fitness of 0.563. C30G C33G showed a yeast fitness of no more than 0.5. C30G G41A A45C gave a yeast fitness of no more than 0.5. Work on C30G C34G A40C C66A A69C yielded a yeast fitness of 0.527. Variant C30G C62U has a yeast fitness of 0.643. For C30G C33A G56C A65G, the yeast fitness was no more than 0.5. C30G A42G U64G showed a yeast fitness of no more than 0.5. C30G G39A G58U C62A showed a yeast fitness of no more than 0.5. In the case of C30G C34A C49G G50A U59C, the yeast fitness is reported as no more than 0.5. For C30G C46G A69U, the yeast fitness was 0.586. Variant C30A U54C has a yeast fitness of 0.811. For C30G C31A U47G G58C, the yeast fitness was no more than 0.5. In the case of C30G C33U G56C, the yeast fitness is reported as no more than 0.5. Work on C30G U47C C66U yielded a yeast fitness of 0.634. Work on C30G C49A U53C C66G yielded a yeast fitness of 0.513. C30G A40G A45G G52C A57C C60U A70C showed a yeast fitness of no more than 0.5. Work on C30U A36C yielded a yeast fitness of 0.566. C30G C31G C33G A37C G67C gave a yeast fitness of no more than 0.5. With C30G A36G U53A G68A the yeast fitness was no more than 0.5. In the case of C30G C34U C49G, the yeast fitness is reported as 0.615. Work on C30G C31G U32A C33U yielded a yeast fitness of 0.554. For C30A U59C, the yeast fitness was 0.863. Work on C30G C31A yielded a yeast fitness of 0.62. Work on C30G C31G yielded a yeast fitness of 0.687. In the case of C30G C46G U53C A57G A69U, the yeast fitness is reported as no more than 0.5. C30G U32C G50C showed a yeast fitness of no more than 0.5. With C30G A36C C49A C55A G63C A69C the yeast fitness was 0.608. C30G A43C C60G gave a yeast fitness of no more than 0.5. Work on C30G G56A yielded a yeast fitness of 0.75. With C30G G63A A70U the yeast fitness was no more than 0.5. With C30G G67C the yeast fitness was 0.637. C30G A37C A42G A57U showed a yeast fitness of 1.01. C30G C61U gave a yeast fitness of 0.57. Work on C30G C61G yielded a yeast fitness of 0.697. With C30G C61A the yeast fitness was no more than 0.5. For C30A U53A, the yeast fitness was 0.618. Work on C30G C34A C49G G50A U64A G68C yielded a yeast fitness of no more than 0.5. For C30G U32G C55G, the yeast fitness was no more than 0.5. C30G C49A G56A C60G G68C showed a yeast fitness of 0.541. Work on C30G C31U U59A yielded a yeast fitness of 0.563. Variant C30G A42U C61A has a yeast fitness of 0.639. With C30G C33U G58C U64A C66U the yeast fitness was no more than 0.5. Variant C30G C49A G68A has a yeast fitness of no more than 0.5. C30G U32A G48A G67C showed a yeast fitness of 0.568. C30G U35C A42G C49U G56A G58A A70C gave a yeast fitness of 0.591. C30G G38C G56A A65G gave a yeast fitness of 0.624. With C30G A37G C61U the yeast fitness was no more than 0.5. In the case of C30G C34G A37G A45G, the yeast fitness is reported as no more than 0.5. C30G C31G A43G A57G gave a yeast fitness of no more than 0.5. Work on C30G U35C yielded a yeast fitness of no more than 0.5. In the case of C30G C34U A57G C60U G68C, the yeast fitness is reported as no more than 0.5. C30G A36G A57U A65U gave a yeast fitness of 0.555. Variant C30A U32A G38A C55A A65C has a yeast fitness of no more than 0.5. With C30G A36U C49G U53C G58C G67A A70U the yeast fitness was no more than 0.5. Work on C30G A42C G56A yielded a yeast fitness of no more than 0.5. In the case of C30G A37U U47C C60A, the yeast fitness is reported as 0.68. For C30G U53C, the yeast fitness was 0.632. C30A U59G A69G gave a yeast fitness of 0.599. C30G C49U G67C gave a yeast fitness of no more than 0.5. C30A U54A A69C gave a yeast fitness of 0.539. C30G C34G A37G showed a yeast fitness of 0.811. Work on C30G G63C yielded a yeast fitness of no more than 0.5. Work on C30G G63A yielded a yeast fitness of 0.641. For C30G A45U C60G C62U C66G, the yeast fitness was no more than 0.5. For C30G G44C G51C, the yeast fitness was 0.549. For C30G U54G, the yeast fitness was no more than 0.5. With C30G U54C the yeast fitness was 0.568. C30G C46G C61U showed a yeast fitness of no more than 0.5. Variant C30G C34A A57U C61G has a yeast fitness of no more than 0.5. Work on C30G A43U G48C C55A G63A yielded a yeast fitness of no more than 0.5.
